According to ChEMBL document CHEMBL4334471, “Discovery of 1,8-disubstituted-[1,2,3]triazolo[4,5-c]quinoline derivatives as a new class of Hippo signaling pathway inhibitors” (Bioorg Med Chem Lett, 2019):

Columns and labels:
[1] = target: Insulin receptor (Homo sapiens) (UniProt P06213); test: Inhibition of human IR (1005 to 1310 residues) assessed as residual activity at 10 uM using KKSRGDYMTMQIG as substrate after 40 mins by [gamma-33ATP] radiometric assay relative to control
Homo sapiens [2] = species: Homo sapiens; test: Inhibition of recombinant human MARK1 T20S mutant (2 to end residues) assessed as residual activity at 10 uM using KKKVSRSGLYRSPSMPENLNRPR as substrate incubated for 40 mins in presence of [gamma-33ATP by scintillation counting based radiometry assay relative to control
[3] = target: Tyrosine-protein kinase Fyn (Homo sapiens) (UniProt P06241); test: Inhibition of recombinant full length human Fyn assessed as residual activity at 10 uM using KVEKIGEGTYGVV as substrate at 40 mins in presence of [gamma-33ATP] by scintillation counting based radiometry assay relative to control
Chain of Tyrosine-protein kinase Fyn (Homo sapiens) (P06241 2-537 limits assumed): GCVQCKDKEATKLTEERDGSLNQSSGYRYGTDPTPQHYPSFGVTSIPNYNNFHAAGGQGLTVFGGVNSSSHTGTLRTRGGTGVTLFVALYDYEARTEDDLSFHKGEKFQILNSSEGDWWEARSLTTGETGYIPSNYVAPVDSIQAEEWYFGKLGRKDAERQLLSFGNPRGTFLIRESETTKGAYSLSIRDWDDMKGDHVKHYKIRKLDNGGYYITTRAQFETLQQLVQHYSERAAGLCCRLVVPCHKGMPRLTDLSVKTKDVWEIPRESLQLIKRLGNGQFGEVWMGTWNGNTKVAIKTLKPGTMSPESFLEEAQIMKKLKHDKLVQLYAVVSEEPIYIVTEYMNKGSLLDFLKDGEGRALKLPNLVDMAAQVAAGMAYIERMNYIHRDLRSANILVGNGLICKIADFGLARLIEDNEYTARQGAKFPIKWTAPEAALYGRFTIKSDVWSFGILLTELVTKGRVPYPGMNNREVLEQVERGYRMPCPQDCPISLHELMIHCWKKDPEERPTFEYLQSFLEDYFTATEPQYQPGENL

[4] = target: Tyrosine-protein kinase Fes/Fps (Homo sapiens) (UniProt P07332); test: Inhibition of recombinant human FES (2 to end residues) assessed as residual activity at 10 uM using poly(Glu, Tyr) 4:1 as substrate at 40 mins in presence of [gamma-33ATP] by scintillation counting based radiometry assay relative to control
[5] = target: Serine/threonine-protein kinase SIK1 (Homo sapiens) (UniProt P57059); test: Inhibition of recombinant human SIK (1 to 281 residues) assessed as residual activity at 10 uM using AMARAASAAALARRR as substrate incubated for 40 mins in presence of [gamma33P]ATP by scintillation counting based radiometry assay relative to control
[6] = target: Serine/threonine-protein kinase DCLK3 (Homo sapiens) (UniProt Q9C098); test: Inhibition of recombinant human DCAMKL3 (345 to end residues) assessed as residual activity at 10 uM using KKLNRTLSFAEPG as substrate at 40 mins in presence of [gamma-33ATP] by scintillation counting based radiometry assay relative to control
[7] = target: Cyclin-dependent kinase-like 2 (Homo sapiens) (UniProt Q92772); test: Inhibition of recombinant full length human CDKL2 assessed as residual activity at 10 uM in presence of [gamma-33ATP] by scintillation counting based radiometry assay relative to control
Chain of Cyclin-dependent kinase-like 2 (Homo sapiens) (Q92772 whole entry, the tested form may be a part): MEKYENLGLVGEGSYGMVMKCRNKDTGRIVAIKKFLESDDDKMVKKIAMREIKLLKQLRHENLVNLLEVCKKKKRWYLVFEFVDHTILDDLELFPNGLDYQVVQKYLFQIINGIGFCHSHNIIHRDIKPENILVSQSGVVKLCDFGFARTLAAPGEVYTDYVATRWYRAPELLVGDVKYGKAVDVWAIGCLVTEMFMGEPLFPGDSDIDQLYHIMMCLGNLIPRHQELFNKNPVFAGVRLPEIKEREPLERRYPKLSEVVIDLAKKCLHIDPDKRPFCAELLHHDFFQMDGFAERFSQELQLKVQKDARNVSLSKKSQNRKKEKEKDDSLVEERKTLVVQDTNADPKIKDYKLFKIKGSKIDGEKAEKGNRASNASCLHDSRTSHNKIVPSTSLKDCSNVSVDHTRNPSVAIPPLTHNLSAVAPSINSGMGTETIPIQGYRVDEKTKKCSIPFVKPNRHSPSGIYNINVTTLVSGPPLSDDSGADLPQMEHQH

[8] = target: Mitogen-activated protein kinase kinase kinase 5 (Homo sapiens) (UniProt Q99683); test: Inhibition of recombinant human ASK1 (649 to 946 residues) assessed as residual activity at 10 uM using myelin basic protein as substrate incubated for 40 mins in presence of [gamma-33ATP] by scintillation counting based radiometry assay relative to control
Chain of Mitogen-activated protein kinase kinase kinase 5 (Homo sapiens) (Q99683 whole entry, the tested form may be a part): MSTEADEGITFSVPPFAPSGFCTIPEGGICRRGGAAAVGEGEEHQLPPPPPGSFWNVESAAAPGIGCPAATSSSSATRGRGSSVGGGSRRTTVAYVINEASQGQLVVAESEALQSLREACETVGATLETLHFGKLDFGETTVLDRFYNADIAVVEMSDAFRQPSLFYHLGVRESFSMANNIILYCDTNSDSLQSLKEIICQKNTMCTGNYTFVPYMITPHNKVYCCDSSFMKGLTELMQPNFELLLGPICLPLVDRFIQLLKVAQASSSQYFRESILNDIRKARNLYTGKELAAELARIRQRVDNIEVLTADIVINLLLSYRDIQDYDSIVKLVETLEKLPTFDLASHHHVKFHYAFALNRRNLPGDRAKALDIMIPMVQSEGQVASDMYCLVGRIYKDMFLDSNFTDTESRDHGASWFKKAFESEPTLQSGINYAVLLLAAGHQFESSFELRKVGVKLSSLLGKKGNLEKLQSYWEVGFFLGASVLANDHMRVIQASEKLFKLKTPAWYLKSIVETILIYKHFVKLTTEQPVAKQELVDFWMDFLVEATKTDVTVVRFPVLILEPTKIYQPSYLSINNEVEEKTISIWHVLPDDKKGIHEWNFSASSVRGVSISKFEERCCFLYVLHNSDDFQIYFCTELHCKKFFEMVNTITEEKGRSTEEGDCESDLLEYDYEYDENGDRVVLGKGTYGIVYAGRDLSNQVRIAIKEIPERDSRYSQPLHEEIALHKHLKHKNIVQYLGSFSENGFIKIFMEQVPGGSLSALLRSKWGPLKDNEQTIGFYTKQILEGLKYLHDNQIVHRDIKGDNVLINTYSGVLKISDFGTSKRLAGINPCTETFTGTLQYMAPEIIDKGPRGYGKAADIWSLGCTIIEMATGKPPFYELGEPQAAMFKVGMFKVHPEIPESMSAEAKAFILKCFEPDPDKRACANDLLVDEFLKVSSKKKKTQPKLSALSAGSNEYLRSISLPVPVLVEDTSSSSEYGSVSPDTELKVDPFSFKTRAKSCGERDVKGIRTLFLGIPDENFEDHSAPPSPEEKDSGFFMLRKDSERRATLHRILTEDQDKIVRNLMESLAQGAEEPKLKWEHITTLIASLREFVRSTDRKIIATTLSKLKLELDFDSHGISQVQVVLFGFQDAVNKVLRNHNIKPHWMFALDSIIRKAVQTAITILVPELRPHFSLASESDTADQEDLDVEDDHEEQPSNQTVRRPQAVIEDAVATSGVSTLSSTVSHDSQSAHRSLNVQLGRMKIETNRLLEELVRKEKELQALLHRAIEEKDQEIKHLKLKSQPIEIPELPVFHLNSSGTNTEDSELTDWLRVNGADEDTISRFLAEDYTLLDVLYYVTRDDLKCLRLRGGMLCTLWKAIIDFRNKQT

[9] = target: Platelet-derived growth factor receptor alpha (Homo sapiens) (UniProt P16234); test: Inhibition of human PDGFRalpha (550 to end residues) assessed as residual activity at 10 uM using poly(Glu, Tyr) 4:1 as substrate measured after 40 mins in presence of [gamma33P]ATP by scintillation counting based radiometry assay relative to control
Chain of Platelet-derived growth factor receptor alpha (Homo sapiens) (P16234 whole entry): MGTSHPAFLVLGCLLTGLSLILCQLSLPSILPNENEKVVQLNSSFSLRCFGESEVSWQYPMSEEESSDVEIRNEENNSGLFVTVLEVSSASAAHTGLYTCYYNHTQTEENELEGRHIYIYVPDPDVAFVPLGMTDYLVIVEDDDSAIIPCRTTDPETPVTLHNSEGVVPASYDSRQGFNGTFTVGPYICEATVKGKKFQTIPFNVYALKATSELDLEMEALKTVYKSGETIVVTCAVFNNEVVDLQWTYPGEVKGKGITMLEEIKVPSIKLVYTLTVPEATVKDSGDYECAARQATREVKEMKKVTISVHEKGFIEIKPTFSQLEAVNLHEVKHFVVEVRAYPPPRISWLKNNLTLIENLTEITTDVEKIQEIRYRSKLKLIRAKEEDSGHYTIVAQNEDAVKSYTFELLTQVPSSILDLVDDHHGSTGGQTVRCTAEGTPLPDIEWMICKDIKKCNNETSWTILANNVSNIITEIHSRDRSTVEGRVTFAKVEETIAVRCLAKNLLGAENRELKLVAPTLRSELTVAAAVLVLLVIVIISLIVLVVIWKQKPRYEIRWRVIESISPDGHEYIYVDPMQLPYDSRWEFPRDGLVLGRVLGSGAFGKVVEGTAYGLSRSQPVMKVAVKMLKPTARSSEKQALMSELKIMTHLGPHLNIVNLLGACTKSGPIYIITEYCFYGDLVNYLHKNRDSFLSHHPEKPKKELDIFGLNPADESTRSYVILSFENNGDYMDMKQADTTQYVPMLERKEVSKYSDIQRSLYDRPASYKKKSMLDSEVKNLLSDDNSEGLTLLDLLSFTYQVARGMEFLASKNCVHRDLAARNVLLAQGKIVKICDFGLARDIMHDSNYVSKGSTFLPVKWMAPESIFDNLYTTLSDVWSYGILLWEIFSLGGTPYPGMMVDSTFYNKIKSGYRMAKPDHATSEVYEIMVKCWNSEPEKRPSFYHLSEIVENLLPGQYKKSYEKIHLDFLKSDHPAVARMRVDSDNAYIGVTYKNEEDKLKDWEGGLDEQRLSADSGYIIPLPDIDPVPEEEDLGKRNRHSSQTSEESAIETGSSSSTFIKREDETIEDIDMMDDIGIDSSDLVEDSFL

[10] = target: CDK9/cyclin T1 (Homo sapiens) (UniProt O60563+P50750); test: Inhibition of recombinant full length human CDK9/cyclinT1 assessed as residual activity at 10 uM using KTFCGTPEYLAPE as substrate incubated for 40 mins in presence of [gamma-33ATP] by scintillation counting based radiometry assay relative to control; assay type: protein-complex assay
A549 = test: Inhibition of hippo signalling protein in human A549 cells assessed as increase in CTGF mRNA expression level incubated for 24 hrs by qRT-PCR analysis; assay type: cell-based
How it was run: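 A549-CTGF cells were exposed to compound or 0.1% DMSO for 24 h before total RNA extraction. Endogenous CTGF mRNA was quantified by real-time PCR. Data were mean ± SEM (n=4) and compared by Student's t-test.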

[11] = system: Serine/threonine-protein kinase Sgk1 (Homo sapiens), O00141 [S422D]; test: Inhibition of recombinant human SGK S422D mutant (60 to end residues) assessed as residual activity at 10 uM using GRPRTSSFAEGKK as substrate incubated for 40 mins in presence of [gamma33P]ATP by scintillation counting based radiometry assay relative to control
[12] = target: Ribosomal protein S6 kinase alpha-4 (Homo sapiens) (UniProt O75676); test: Inhibition of recombinant human MSK2 (2 to end residues) assessed as residual activity at 10 uM using GRPRTSSFAEGKK as substrate incubated for 40 mins in presence of [gamma-33ATP by scintillation counting based radiometry assay relative to control
[13] = target: TGF-beta receptor type-2 (Homo sapiens) (UniProt P37173); test: Inhibition of recombinant human TGFBR2 (188 to end residues) assessed as residual activity at 10 uM using myelin basic protein as substrate incubated for 120 mins in presence of [gamma33P]ATP by scintillation counting based radiometry assay relative to control
Chain of TGF-beta receptor type-2 (Homo sapiens) (P37173 whole entry): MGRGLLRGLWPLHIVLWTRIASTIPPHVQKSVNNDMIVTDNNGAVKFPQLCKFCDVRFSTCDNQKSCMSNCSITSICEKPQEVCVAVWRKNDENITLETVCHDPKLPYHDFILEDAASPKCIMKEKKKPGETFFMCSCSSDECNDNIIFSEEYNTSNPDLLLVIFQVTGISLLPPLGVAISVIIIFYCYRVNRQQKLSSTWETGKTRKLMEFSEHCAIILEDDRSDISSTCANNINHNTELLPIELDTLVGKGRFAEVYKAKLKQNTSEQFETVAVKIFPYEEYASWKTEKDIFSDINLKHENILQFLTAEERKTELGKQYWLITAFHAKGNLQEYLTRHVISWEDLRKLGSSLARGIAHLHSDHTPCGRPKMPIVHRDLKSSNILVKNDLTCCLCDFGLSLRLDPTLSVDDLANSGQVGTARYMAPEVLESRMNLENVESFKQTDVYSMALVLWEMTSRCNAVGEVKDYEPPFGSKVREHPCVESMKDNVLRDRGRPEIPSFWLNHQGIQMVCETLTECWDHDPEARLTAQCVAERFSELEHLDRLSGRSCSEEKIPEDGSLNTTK

[14] = system: Hepatocyte growth factor receptor (Homo sapiens), P08581 [D1228H]; test: Inhibition of recombinant human MET A1209G/V1290L/D1246H mutant (974 to end residues) assessed as residual activity at 10 uM using KKKGQEEEYVFIE as substrate incubated for 40 mins in presence of [gamma-33ATP by scintillation counting based radiometry assay relative to control
[15] = system: Glycogen synthase kinase-3 alpha (Homo sapiens), P49840 [UNDEFINED MUTATION]; test: Inhibition of human GSK-3alpha S449A mutant (2 to end residues) assessed as residual activity at 10 uM using phospho GS2 peptide as substrate after 40 mins by [gamma-33ATP] radiometric assay
[16] = target: Tyrosine-protein kinase Lck (Homo sapiens) (UniProt P06239); test: Inhibition of recombinant full length human LCK activated assessed as residual activity at 10 uM using KVEKIGEGTYGVVYK as substrate after 40 mins in presence of [gamma-33ATP] by scintillation counting based radiometry assay relative to control
Homo sapiens [17] = species: Homo sapiens; test: Inhibition of recombinant human full length PI3K p110/p65 assessed as residual activity at 10 uM using phosphatidylinositol-4, 5-bisphosphate as substrate incubated for 40 mins in presence of [gamma33P]ATP by scintillation counting based radiometry assay relative to control
Homo sapiens [18] = species: Homo sapiens; test: Inhibition of recombinant human A-Raf Y301D/ Y302D mutant (273 to end residues) assessed as residual activity at 10 uM using myelin basic protein as substrate incubated for 40 mins in presence of [gamma-33ATP] by scintillation counting based radiometry assay relative to control
[19] = target: Serine/threonine-protein kinase DCLK2 (Homo sapiens) (UniProt Q8N568); test: Inhibition of recombinant human DCAMKL2 (376 to end residues) assessed as residual activity at 10 uM using KKLNRTLSFAEPG as substrate at 40 mins in presence of [gamma-33ATP] by scintillation counting based radiometry assay relative to control
Chain of Serine/threonine-protein kinase DCLK2 (Homo sapiens) (Q8N568 whole entry): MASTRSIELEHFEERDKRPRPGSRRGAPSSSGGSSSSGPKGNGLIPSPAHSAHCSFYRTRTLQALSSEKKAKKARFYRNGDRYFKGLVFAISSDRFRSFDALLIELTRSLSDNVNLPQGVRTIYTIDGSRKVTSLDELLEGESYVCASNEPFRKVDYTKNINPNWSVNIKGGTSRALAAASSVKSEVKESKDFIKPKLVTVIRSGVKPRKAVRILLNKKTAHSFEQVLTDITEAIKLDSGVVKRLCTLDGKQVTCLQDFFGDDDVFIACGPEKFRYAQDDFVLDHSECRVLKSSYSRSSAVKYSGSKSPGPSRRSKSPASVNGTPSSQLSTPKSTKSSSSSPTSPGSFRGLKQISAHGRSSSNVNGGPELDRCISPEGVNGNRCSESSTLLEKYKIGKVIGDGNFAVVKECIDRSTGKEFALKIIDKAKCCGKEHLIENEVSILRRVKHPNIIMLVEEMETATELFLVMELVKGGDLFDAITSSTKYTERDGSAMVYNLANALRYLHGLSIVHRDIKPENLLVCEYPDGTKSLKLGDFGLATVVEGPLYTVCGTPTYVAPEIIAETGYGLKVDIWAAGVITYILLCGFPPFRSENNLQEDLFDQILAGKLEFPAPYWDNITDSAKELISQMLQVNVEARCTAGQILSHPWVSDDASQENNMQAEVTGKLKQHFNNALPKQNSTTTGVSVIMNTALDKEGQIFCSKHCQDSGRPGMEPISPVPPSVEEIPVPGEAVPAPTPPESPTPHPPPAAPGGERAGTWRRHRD

[20] = target: Serine/threonine-protein kinase D2 (Homo sapiens) (UniProt Q9BZL6); test: Inhibition of recombinant full-length human PKD2 assessed as residual activity at 10 uM using KKLNRTLSVA as substrate incubated for 40 mins in presence of [gamma33P]ATP by scintillation counting based radiometry assay relative to control

Structure (SMILES): C[C@@H](c1ccccc1)n1nnc2cnc3ccc(-c4cnc5[nH]ccc5c4)cc3c21
- Activity [1]: 64%
- Activity (Homo sapiens [2]): 76%
- Activity [3]: 8%
- Activity [4]: 41%
- Activity [5]: 8%
- Activity [6]: 66%
- Activity [7]: 56%
- Activity [8]: 58%
- Activity [9]: 95%
- Activity [10]: 80%
- inhibition (A549): Dose-dependent effect
- Activity [11]: 52%
- Activity [12]: 58%
- Activity [13]: 87%
- Activity [14]: 72%
- Activity [15]: 79%
- Activity [16]: 4%
- Activity (Homo sapiens [17]): 3%
- Activity (Homo sapiens [18]): 95%
- Activity [19]: 61%
- Activity [20]: 65%
